# Several values for one entry are separate records, joined by “and”; a condition that tells them apart may be missing. Identical values can stand only once. Like-named read-outs stand apart in the source and are kept apart here.
# Experiments:
# [1] = molecular target: T1, LiTryS (Leishmania infantum trypanothione synthetase) (Leishmania infantum, UniProt A4I2Z3); assay: TryS activity end-point assay; type: biochemical; settings: for IC50: ± 2σ, ∼30 assumed for 50 ± 5% inhibition at 30 µM; for % TryS inhibition at 30 µM, LiTryS: NA = not active (enzyme activity > 95%)
# T1 sequence (A4I2Z3 1-652): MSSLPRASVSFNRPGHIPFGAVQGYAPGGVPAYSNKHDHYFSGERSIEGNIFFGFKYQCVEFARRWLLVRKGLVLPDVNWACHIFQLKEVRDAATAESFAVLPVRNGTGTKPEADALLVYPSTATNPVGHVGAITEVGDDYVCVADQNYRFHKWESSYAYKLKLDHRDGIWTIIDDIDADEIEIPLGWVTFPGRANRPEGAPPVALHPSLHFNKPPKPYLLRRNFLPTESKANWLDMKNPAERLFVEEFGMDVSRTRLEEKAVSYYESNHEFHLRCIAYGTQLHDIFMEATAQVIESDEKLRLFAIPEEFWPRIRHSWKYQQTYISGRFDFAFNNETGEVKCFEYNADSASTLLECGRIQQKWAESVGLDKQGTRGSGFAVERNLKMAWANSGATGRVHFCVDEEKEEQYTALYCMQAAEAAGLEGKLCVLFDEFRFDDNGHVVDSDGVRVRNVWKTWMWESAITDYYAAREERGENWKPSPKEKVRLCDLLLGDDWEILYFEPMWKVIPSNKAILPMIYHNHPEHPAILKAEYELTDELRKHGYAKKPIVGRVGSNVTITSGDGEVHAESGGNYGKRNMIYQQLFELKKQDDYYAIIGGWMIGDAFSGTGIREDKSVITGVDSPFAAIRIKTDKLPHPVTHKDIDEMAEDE
# Summary of the method: (§1)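 Recombinant TryS end-point assay in 100 mM HEPES pH 7.4 with 5 mM DTT, 10 mM MgSO4 and 0.5 mM EDTA. ATP was 150 µM and spermidine 2 mM. GSH was 0.25 mM for LiTryS, 0.05 mM for TbTryS and 0.57 mM for TcTryS. Enzyme started the reaction and BIOMOL Green stopped it after 15 min. A650 was read after 20 min at room temperature. Values were corrected with no-enzyme blanks and for compound interference with phosphate. At least quadruplicates; IC50 is given ± 2σn-1.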
# Cytotoxicity assay = type: cell-based, mouse; settings: mouse, J774 macrophages (ATCC TIB67), non-infected
# Summary of the method: (§2)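 J774 mouse macrophages were grown in DMEM with 10% FBS and penicillin/streptomycin at 37 °C in humidified 5% CO2. Cells were seeded at 6 × 10^4 cells/mL and exposed the next day for 24 h to test compound at 100 to 0.001 µM (200 µM for one compound). The WST-1 signal was read at A450. % cytotoxicity was calculated against DMSO-treated and untreated cells, and CC50 is given ± σn–1.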
# [2] = system: L. braziliensis amastigotes; assay: Macrophage infection assay, L. braziliensis amastigotes; type: cell-based, Leishmania braziliensis; settings: for activity at 10 µM: Leishmania braziliensis, Macrophage, read-out: % infection by L. braziliensis at 10 µM; for SI, L. braziliensis amastigotes: selectivity index, macrophage CC50 and amastigote EC50
# Summary of the method: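 J774 macrophages were plated on coverslips at 1 × 10^5 cells/mL in DMEM with 1% FBS. They were infected with stationary-phase L. braziliensis promastigotes (MHOM/BR/01/BA788; 1:20) for 2 h at room temperature, then 22 h at 35 °C. After washing, cells got test compound (5 or 10 µM, or 10–0.01 µM) in 1% DMSO for 24 h at 37 °C and 5% CO2. Cells were EtOH-fixed and DAPI-stained, and 100–200 macrophages were imaged. % infected cells is relative to DMSO.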
# TbTryS = molecular target: T2, TbTryS (Trypanosoma brucei brucei, UniProt Q8IEX1); assay: TryS activity end-point assay; type: biochemical; settings: IC50 value, TbTryS, ± 2σ; ~30 assumed for 50 ± 5% inhibition at 30 µM
# T2 sequence (Q8IEX1 1-627): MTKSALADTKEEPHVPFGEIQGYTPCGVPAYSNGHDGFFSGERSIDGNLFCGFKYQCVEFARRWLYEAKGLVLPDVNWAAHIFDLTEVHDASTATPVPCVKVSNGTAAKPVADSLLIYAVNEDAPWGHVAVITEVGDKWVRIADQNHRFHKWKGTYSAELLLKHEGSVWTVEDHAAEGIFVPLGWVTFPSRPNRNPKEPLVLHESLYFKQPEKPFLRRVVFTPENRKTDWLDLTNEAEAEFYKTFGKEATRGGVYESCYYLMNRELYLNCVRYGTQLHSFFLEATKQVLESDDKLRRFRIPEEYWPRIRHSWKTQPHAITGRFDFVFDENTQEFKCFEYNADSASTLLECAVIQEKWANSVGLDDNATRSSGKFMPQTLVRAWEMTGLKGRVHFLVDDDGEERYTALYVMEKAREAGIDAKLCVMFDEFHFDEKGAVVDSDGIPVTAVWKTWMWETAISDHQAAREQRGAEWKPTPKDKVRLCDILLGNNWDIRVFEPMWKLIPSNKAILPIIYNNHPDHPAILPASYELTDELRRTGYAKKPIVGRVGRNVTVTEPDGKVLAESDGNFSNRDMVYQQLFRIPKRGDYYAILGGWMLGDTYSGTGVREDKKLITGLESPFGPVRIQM
# Summary of the method: as §1
# [3] = system: Mouse macrophages from the cell line J774; assay: Cytotoxicity assay; type: cell-based; settings: 24 h, non-infected J774; for CC50: read-out: CC50, macrophages
# Summary of the method: as §2
# [4] = 24 h, relative to infected non-treated macrophages
smiles,measurement,setting,value
CN1CCN(CCNC(=O)CN2C(=O)Cc3c([nH]c4ccc(Br)cc34)-c3ccc(Cl)cc32)CC1 [Compound 33],IC50,"[1]; IC50 value, LiTryS",1100 ± 300 nM
NCCNC(=O)CN1C(=O)Cc2c([nH]c3ccc(Br)cc23)-c2ccc(Cl)cc21 [Compound 27],"cytotoxicity at 24 h, 100 µM",Cytotoxicity assay,36 ± 1%
same,activity at 10 µM,[2]; 24 h,68 ± 1%
CCN(CC)C(=O)CN1C(=O)Cc2c([nH]c3ccc(Br)cc23)-c2ccc(Cl)cc21 [Compound 12],IC50,"[1]; IC50 value, LiTryS",500 ± 100 nM
same,IC50,TbTryS,~30 µM
same,"cytotoxicity at 24 h, 100 µM",Cytotoxicity assay,24 ± 8%
same,activity at 10 µM,[2]; 24 h,82 ± 14%
NNC(=O)CN1C(=O)Cc2c([nH]c3ccc(Br)cc23)-c2ccc(Cl)cc21 [Compound 8],IC50,"[1]; IC50 value, LiTryS",4000 ± 500 nM
CCN(CC)CCNC(=O)CN1C(=O)Cc2c([nH]c3ccc(Br)cc23)-c2ccc(Cl)cc21 [Compound 28],IC50,"[1]; IC50 value, LiTryS",500 ± 100 nM
same,CC50,[3],6 ± 1 µM
same,% infection by L. braziliensis at 5 µM,[2]; [4],38 ± 1 at 5 µM %
same,"SI, L. braziliensis amastigotes",[2],2
O=C(CN1C(=O)Cc2c([nH]c3ccc(Br)cc23)-c2ccc(Cl)cc21)NCCN1CCCCC1 [Compound 31],IC50,"[1]; IC50 value, LiTryS",800 ± 100 nM
same,CC50,[3],9 ± 1 µM
same,% infection by L. braziliensis at 5 µM,[2]; [4],49 ± 3 at 5 µM %
same,"SI, L. braziliensis amastigotes",[2],2
CNC(=O)CN1C(=O)Cc2c([nH]c3ccc(Br)cc23)-c2ccc(Cl)cc21 [Compound 9],IC50,"[1]; IC50 value, LiTryS",800 ± 100 nM
same,"cytotoxicity at 24 h, 100 µM",Cytotoxicity assay,93 ± 4%
same,activity at 10 µM,[2]; 24 h,107 ± 2%
CC(C)(C)NC(=O)CN1C(=O)Cc2c([nH]c3ccc(Br)cc23)-c2ccc(Cl)cc21 [Compound 15],IC50,"[1]; IC50 value, LiTryS",2300 ± 400 nM
same,"cytotoxicity at 24 h, 100 µM",Cytotoxicity assay,48 ± 8%
same,activity at 10 µM,[2]; 24 h,104 ± 1%
O=C(CN1C(=O)Cc2c([nH]c3ccc(Br)cc23)-c2ccc(Cl)cc21)NC(CO)(CO)CO [Compound 14],IC50,"[1]; IC50 value, LiTryS",5200 ± 400 nM
NC(=O)CN1C(=O)Cc2c([nH]c3ccc(Br)cc23)-c2ccc(Cl)cc21 [Compound 7],IC50,"[1]; IC50 value, LiTryS",5100 ± 500 nM
O=C(CN1C(=O)Cc2c([nH]c3ccc(Br)cc23)-c2ccc(Cl)cc21)N1CCN(c2ncccn2)CC1 [Compound 23],IC50,"[1]; IC50 value, LiTryS",12500 ± 200 nM
CC(C)(C)OC(=O)N1CCN(C(=O)CN2C(=O)Cc3c([nH]c4ccc(Br)cc34)-c3ccc(Cl)cc32)CC1 [Compound 22],IC50,"[1]; IC50 value, LiTryS",30000 nM and ~30000 nM
"O=C(CN1C(=O)Cc2c([nH]c3ccc(Br)cc23)-c2ccc(Cl)cc21)N1CCCCC1 [Compound 24, 9-Bromo-3-chloro-5-[2-oxo-2-(piperidin-1-yl)ethyl]-7,12-dihydrobenzo[2,3]azepino-[4,5-b]indol-6(5H)-one]","% TryS inhibition at 30 µM, LiTryS",[1],38.6 ± 1.3%
COC(=O)CN1C(=O)Cc2c([nH]c3ccc(Br)cc23)-c2ccc(Cl)cc21 [Compound 4],IC50,"[1]; IC50 value, LiTryS",3000 ± 700 nM
O=C(CN1C(=O)Cc2c([nH]c3ccc(Br)cc23)-c2ccc(Cl)cc21)N1CCOCC1 [Compound 26],IC50,"[1]; IC50 value, LiTryS",2800 ± 700 nM
same,CC50,[3],10.2 ± 0.2 µM
same,activity at 10 µM,[2]; 24 h,29 ± 3%
same,"SI, L. braziliensis amastigotes",[2],6
O=C(CN1C(=O)Cc2c([nH]c3ccc(Br)cc23)-c2ccc(Cl)cc21)NCCN1CCOCC1 [Compound 30],IC50,"[1]; IC50 value, LiTryS",3300 ± 100 nM
O=C1Cc2c([nH]c3ccc(Br)cc23)-c2ccc(Cl)cc2N1CCO [Compound 2],IC50,"[1]; read-out: IC50 value, LiTryS",~30000 nM
CN(C)C(=O)CN1C(=O)Cc2c([nH]c3ccc(Br)cc23)-c2ccc(Cl)cc21 [Compound 10],IC50,"[1]; IC50 value, LiTryS",500 nM
same,"cytotoxicity at 24 h, 100 µM",Cytotoxicity assay,21 ± 1%
same,% infection by L. braziliensis at 5 µM,[2]; [4],72 ± 4 at 5 µM %
CC(C)(C)OC(=O)CN1C(=O)Cc2c([nH]c3ccc(Br)cc23)-c2ccc(Cl)cc21 [Compound 6],IC50,"[1]; read-out: IC50 value, LiTryS",2400 ± 300 nM
same,"% cytotoxicity at 100 µM, macrophages",[3]; 100 µM,64 ± 0%
same,% infection by L. braziliensis at 10 µM,"[2]; 10 µM, 24 h, relative to infected non-treated macrophages",89 ± 13%
O=C(CN1C(=O)Cc2c([nH]c3ccc(Br)cc23)-c2ccc(Cl)cc21)NCCN1CCNCC1 [Compound 32],IC50,"[1]; IC50 value, LiTryS",600 ± 100 nM
same,"cytotoxicity at 24 h, 100 µM",Cytotoxicity assay,24 ± 3%
same,activity at 10 µM,[2]; 24 h,139 ± 2%
O=C(O)CN1C(=O)Cc2c([nH]c3ccc(Br)cc23)-c2ccc(Cl)cc21 [Compound 3],"% TryS inhibition at 30 µM, LiTryS",[1],inactive
O=C(CN1C(=O)Cc2c([nH]c3ccc(Br)cc23)-c2ccc(Cl)cc21)Nc1ccccc1 [Compound 19],IC50,"[1]; IC50 value, LiTryS",~30000 nM
same,IC50,TbTryS,30 µM
NCCCCNC(=O)CN1C(=O)Cc2c([nH]c3ccc(Br)cc23)-c2ccc(Cl)cc21 [Compound 35],IC50,"[1]; IC50 value, LiTryS",400 ± 100 nM
same,"cytotoxicity at 24 h, 100 µM",Cytotoxicity assay,0%
same,activity at 10 µM,[2]; 24 h,116 ± 3%
O=C(CN1C(=O)Cc2c([nH]c3ccc(Br)cc23)-c2ccc(Cl)cc21)N1CCCC1 [Compound 25],IC50,"[1]; IC50 value, LiTryS",500 ± 200 nM
same,"cytotoxicity at 24 h, 100 µM",Cytotoxicity assay,69%
same,activity at 10 µM,[2]; 24 h,68 ± 8%
O=C(CN1C(=O)Cc2c([nH]c3ccc(Br)cc23)-c2ccc(Cl)cc21)NCCO [Compound 13],IC50,"[1]; IC50 value, LiTryS",2300 ± 300 nM
O=C(CN1C(=O)Cc2c([nH]c3ccc(Br)cc23)-c2ccc(Cl)cc21)Nc1ncco1 [Compound 18],IC50,"[1]; read-out: IC50 value, LiTryS",20100 ± 1500 nM
O=C(CN1C(=O)Cc2c([nH]c3ccc(Br)cc23)-c2ccc(Cl)cc21)NC1=NCCS1 [Compound 17],IC50,"[1]; IC50 value, LiTryS",~30000 nM
CCNC(=O)CN1C(=O)Cc2c([nH]c3ccc(Br)cc23)-c2ccc(Cl)cc21 [Compound 11],IC50,"[1]; IC50 value, LiTryS",1500 ± 200 nM
CCOC(=O)CN1C(=O)Cc2c([nH]c3ccc(Br)cc23)-c2ccc(Cl)cc21 [Compound 5],"% TryS inhibition at 30 µM, LiTryS",[1],36.2 ± 3.6%
CC(C)(C)OC(=O)NCCNC(=O)CN1C(=O)Cc2c([nH]c3ccc(Br)cc23)-c2ccc(Cl)cc21 [Compound 29],"% TryS inhibition at 30 µM, LiTryS",[1],36.7 ± 5.9%

# Source: publication PMC7717452 (Journal of Enzyme Inhibition and Medicinal Chemistry, 2020)
